S100A4 inh HTS – inhibitors of human S100A4 binding to myosin IIA peptide; hit rate 0.14% among 360,000; inhibition, % at 10.7 µM; P26447; S100A4/TAMRA-MyoIIA peptide fluorescence polarization;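 active means mean inhibition of at least 70% across replicates, with every replicate also reaching that level; inconclusive means mean inhibition reaches 70% but some replicates fall short; inactive means mean inhibition below 70%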
Target sequence (P26447 whole entry, looked up): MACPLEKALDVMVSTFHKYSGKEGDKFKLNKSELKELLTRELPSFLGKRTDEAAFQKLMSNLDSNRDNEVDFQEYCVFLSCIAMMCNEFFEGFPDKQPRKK
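Test system: S100A4 monomer protein; Medium: HEPES pH 7.2 with CaCl2, KCl, NaCl, DTT, Triton; Probe or stimulus: TAMRA-labelled myosin IIA heavy-chain peptide probe, 5 nM; Doses: one dose per compound; Times: polarization read 5 min after assay mix addition, stable 5–60 min; Benchmarks: neutral control DMSO, positive control TFP.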
Cneo AK release – causes C. neoformans cell lysis; adenylate kinase release luminescence, 4 h; normalised: neutral wells 0, clomiphene wells 100; lysis activity, % at 15 µM; hit rate 0.2% among 360,000;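 active means mean lysis activity across replicates of at least 80%, whatever share of replicates individually reach that level; inactive means mean lysis activity below 80%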
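Material – log-phase Cryptococcus neoformans yeast cells · Input – 5 × 10^6 yeast cells/mL · Medium – fresh YPD growth medium · Doses – single compound concentration per well · Timing – static 4 h at 37 °C with compound, 1 h detection · Detection – adenylate kinase release luminescence · Read-out – signal increase indicating cell lysis · Control set – Clomiphene as positive lysis control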
PfHsp90 yeast 2 – reduces growth (ATP signal) of yeast expressing P. falciparum Hsp90 | S. cerevisiae expressing PfHsp90, BacTiter-Glo ATP, 48 h; yeast lacking PDR1 and PDR3 efflux regulators | inhibition, % at 9.4 µM | hit rate 0.32% among 310,000 | AID 504621;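 active means every replicate shows inhibition above about 80%, whatever the replicate mean, limit read from the data; inconclusive means mean inhibition reaches the set limit but some replicate falls short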;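 further: 0% = DMSO neutral controls and 100% = 20 µM radicicol positive controls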
DENV2 CPE – inhibitors of DENV2 cytopathic effect | DENV2-infected cells, cytopathic effect rescue, plate reader | CPE inhibition, % at 9.99 µM | hit rate 1.7% among 350,000 | AID 651640; in the data active means CPE inhibition above about 20%, passing the limit was not always enough; inconclusive means no clear call, values can overlap the other calls; tested in BHK-21 cells;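 further: 0% = median of neutral control wells and 100% = median of positive control wells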
MLL AF4-AF9 inh – inhibitors of human MLL-AF4/AF9 interaction; P42568; AlphaScreen, biotin-AF4 peptide binding to FLAG-AF9; inhibition, % at 10 µM; hit rate 0.47% among 350,000; AID 651704;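 active means every replicate reaching a set inhibition limit, whatever the replicate mean, cut at about 25% in these data; inconclusive means mean inhibition reaches that limit but some replicates miss it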;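 further: 0% = plate neutral control median and 100% = total signal loss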
Target sequence (P42568 whole entry, looked up): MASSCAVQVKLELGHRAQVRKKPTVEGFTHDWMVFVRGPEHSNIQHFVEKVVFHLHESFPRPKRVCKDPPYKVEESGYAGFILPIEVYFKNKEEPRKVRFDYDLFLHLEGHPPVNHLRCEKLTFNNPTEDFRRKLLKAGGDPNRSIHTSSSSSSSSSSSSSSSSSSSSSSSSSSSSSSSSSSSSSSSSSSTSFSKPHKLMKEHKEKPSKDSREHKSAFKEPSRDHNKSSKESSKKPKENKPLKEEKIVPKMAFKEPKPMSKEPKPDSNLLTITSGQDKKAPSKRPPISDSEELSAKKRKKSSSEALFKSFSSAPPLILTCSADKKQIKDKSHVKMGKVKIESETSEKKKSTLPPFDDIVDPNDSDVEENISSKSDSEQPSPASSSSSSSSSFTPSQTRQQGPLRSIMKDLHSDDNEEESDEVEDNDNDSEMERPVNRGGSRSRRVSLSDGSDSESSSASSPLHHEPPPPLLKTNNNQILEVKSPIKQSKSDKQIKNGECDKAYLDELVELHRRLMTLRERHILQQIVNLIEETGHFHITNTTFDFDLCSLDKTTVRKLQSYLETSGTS
Ecoli rRNA inh – inhibits bacterial ribosomal RNA function over humanized ribosomes. GFP signal change (wild-type ribosome), % (test concentration not listed). E. coli WT GFP vs humanized-ribosome RFP mutants, fluorescence, 24 h; stronger effect = lower value; DMSO median 0, no signal -100. hit rate 1.6% among 350,000;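 active means significant combined selectivity score with lowered wild-type GFP, culture density cut under 30%, mutant RFP and density less affected; inactive means any of these conditions unmet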
The depositor's hits bear a star; u = inconclusive; x = no result shown. Compounds with a hit are over-represented: about 3.2% of the library has one in this group of screens.

SMILES	S100A4 inh HTS	Cneo AK release	PfHsp90 yeast 2	DENV2 CPE	MLL AF4-AF9 inh	Ecoli rRNA inh
Nc1ccc(Oc2cc(N)cc(Oc3ccccc3)c2)cc1	-2	0	7	-9	5	-21*
COCc1cc(/C=N\NC(=O)COc2ccccc2)ccc1OC	0	x	29	u	0	-27*
CN1c2ccc(-c3cccc(F)c3)cc2[C@H]2[C@H](CCN2C(=O)c2cccc(F)c2)[C@@H]1CO	5	x	x	-16	12	-7
C[C@H](CO)N1C[C@H](C)[C@@H](CN(C)Cc2ccccc2)Oc2ncc(-c3ccccc3)cc2C1=O	-2	2	x	8	1	-2
C[C@@H]1CN([C@@H](C)CO)S(=O)(=O)c2ccc(C3=CCCC3)cc2O[C@H]1CN(C)Cc1ccncc1	-8	0	x	-1	1	-40
Cc1c(C#N)c(O)n(CCO)c(=O)c1N=Nc1ccc(S(N)(=O)=O)cc1	0	3	23	45*	-1	8
Cc1ccc(S(=O)(=O)Nc2c(C)cc([N+](=O)[O-])cc2C)cc1	1	x	-21	-7	1	-22*
CN(C)C(=O)C[C@@H]1CC[C@@H]2[C@H](COc3ccc(NC(=O)C4CCCCC4)cc3C(=O)N2C)O1	x	x	x	28*	x	4
Cc1noc(C)c1NC(=O)N(C)C[C@@H]1Oc2ccc(NC(=O)CCCCCC(=O)Nc3ccccc3N)cc2C(=O)N([C@H](C)CO)C[C@@H]1C	-1	x	x	15	1	0
CN(C)CC(=O)N[C@@H]1CC[C@H](CCNC(=O)C2CCCC2)O[C@@H]1CO	6	1	x	54*	-1	2
CC(NNC(=S)N1CCN(c2ccccn2)CC1)c1nccc2ccccc12 (stereo not drawn)	-1	x	121*	2	19	-1
C[C@@H]1CCCCO[C@@H](CN(C)Cc2ccc(C(F)(F)F)cc2)[C@@H](C)CN([C@@H](C)CO)C(=O)c2cc(NC(=O)C3CCCCC3)ccc2O1	x	3	x	-5	x	5
O=C(OCn1ncc(Br)c(Br)c1=O)c1ccccc1Cl	0	-4	90*	x	x	-20*
OC(c1ccccc1)(c1nc(-c2cc3ccccc3o2)cs1)C(F)(F)F (stereo not drawn)	0	1	x	-8	-2	-38*
COc1ccc(-c2cc(C(=O)NCc3ccc(C(F)(F)F)cc3)[nH]n2)c(C)c1	1	-2	x	-8	-1	-20*
C[C@@H]1CN([C@@H](C)CO)C(=O)Cc2cc(NC(=O)Nc3ccc(F)cc3)ccc2O[C@@H]1CN(C)C(=O)Nc1cccc2ccccc12	2	43	x	41*	-1	2
Cc1cc(C(=O)COc2cc(F)ccc2[N+](=O)[O-])c(C)n1C1CC1	-2	x	x	x	1	-29*
C[C@H](CO)N1C[C@H](C)[C@@H](CN(C)C(=O)Nc2ccc(F)cc2)OCCCC[C@H](C)Oc2ccc(NS(=O)(=O)c3cn(C)cn3)cc2C1=O	9	-1	x	-5	-10	-1
CC(=O)NCC(=O)NC1CCCc2c1cnn2-c1ccc(C(C)(C)C)cc1 (stereo not drawn)	-2	-1	-24	31*	-2	-10
CC(C)Cn1c(N)c(C(=O)COC(=O)/C=C/c2cccs2)c(=O)n(C)c1=O	0	x	12	0	5	-23*
C[C@H](NC(=O)C[C@@H]1CC[C@@H](NC(=O)Nc2ccc3c(c2)OCO3)[C@@H](CO)O1)c1ccccc1	-7	-2	x	1	1	0
Cc1ccc(S(=O)(=O)Nc2ccc3c(c2)C(=O)N([C@@H](C)CO)C[C@@H](C)[C@H](CN(C)S(=O)(=O)c2c(C)noc2C)OCCCC[C@@H](C)O3)cc1	-8	-4	x	2	0	0
CC(/C=N/NC(=O)c1cc(-c2cccn2C)n[nH]1)=C\c1ccccc1	4	0	1	6	1	-40*
CC(=O)O[C@@H]1[C@H](Oc2c(O)c(C)c3c4c2[C@H](C)CC[C@H]4[C@H](C)C[C@@H]3C=C(C)C)O[C@@H](C)[C@@H](O)[C@H]1O	3	-1	x	-5	11	x
CCC(=O)Nc1ccc2c(c1)C(=O)N(C)C[C@H](OC)[C@@H](C)CN(Cc1ccccc1C(=O)O)[C@@H](C)CO2	0	3	x	-12	-14	3
SMILES	S100A4 inh HTS	Cneo AK release	PfHsp90 yeast 2	DENV2 CPE	MLL AF4-AF9 inh	Ecoli rRNA inh
C(=N\Nc1nc2ccccc2[nH]1)/c1ccccc1	-2	0	13	2	7	-53
C[C@H](CO)N1C[C@H](C)[C@@H](CN(C)Cc2ccc(Oc3ccccc3)cc2)Oc2ccc(NC(=O)Cn3cnnn3)cc2CC1=O	7	-4	x	105*	10	-57
Cc1ccc(C2(CCNS(=O)(=O)c3ccc(C)cc3)CCOC(C(C)C)C2)cc1 (stereo not drawn)	x	x	-21	x	x	x
Cc1noc(C)c1NC(=O)Nc1cccc2c1O[C@H](CN(C)S(C)(=O)=O)[C@@H](C)CN([C@@H](C)CO)C2=O	7	0	x	6	-1	3
Cc1cc2c(NC(=O)Nc3ccc(C(C)(C)C)cc3)cccc2nn1	1	x	40	-11	16	-33*
Clc1cc(Br)ccc1OCCCn1ccnc1	2	x	-15	37*	3	-25
O=C(NCc1ccc(-c2nc3ccccc3s2)cc1)c1ccco1	-5	-2	-10	-3	-4	-20*
C[C@H]1CN([C@@H](C)CO)C(=O)Cc2cc(NC(=O)Cn3cnnn3)ccc2O[C@@H]1CN(C)S(=O)(=O)c1ccc(F)cc1	-3	-2	x	3	1	3
C[C@@H]1CN([C@H](C)CO)C(=O)c2cc(NC(=O)Nc3ccccc3)ccc2O[C@H]1CN(C)CC1CCCCC1	5	2	x	10	0	3
Cc1noc(C)c1NC(=O)Nc1ccc2c(c1)C(=O)N([C@H](C)CO)C[C@@H](C)[C@@H](CN(C)C(=O)Nc1ccccc1)O2	x	x	x	x	x	3
CC(=O)NC(=S)NNC(=O)CCc1ccccc1	-4	x	-8	-4	-2	-24*
C[C@H]1CN([C@@H](C)CO)C(=O)c2cc(NS(=O)(=O)c3ccc(F)cc3)ccc2O[C@@H]1CN(C)S(=O)(=O)c1ccccc1	x	105*	x	0	x	3
C[C@@H]1CN([C@@H](C)CO)C(=O)c2cc(NC(=O)Nc3ccc(C(F)(F)F)cc3)ccc2O[C@H]1CN(C)C(=O)Nc1cccc2ccccc12	x	2	x	-3	x	2
COC(=O)[C@H]1[C@H](CO)[C@H]2Cn3c(ccc(-c4ccccc4F)c3=O)[C@H]2N1C(=O)c1cnccn1	0	1	x	u	-2	3
O=C(C1CCOCC1)N1C[C@H]2[C@@H](c3ccccc31)[C@@H](CO)N2C(=O)c1ccccc1	-5	-5	x	97*	-2	7
Cc1ccc(-c2ccc([C@H]3[C@H]4CN(C)CCCCN4[C@H]3CO)cc2)cc1	-11	50	x	5	4	4
C[C@H](CO)N1C[C@H](C)[C@@H](CN(C)S(=O)(=O)c2ccccc2)Oc2c(NC(=O)Nc3cccc4ccccc34)cccc2C1=O	2	103*	x	168*	3	1
